Published values pooled from the literature.
Compare with care: the assays were run in different laboratories.
Target: Proto-oncogene tyrosine-protein kinase Src (SRC, Homo sapiens, UniProt P12931)

Compound	effect on	action	method	tested at	quantity	value
Cn1cc(-c2cccc(N3CCc4c(sc5c4CC(C)(C)C5)C3=O)c2CO)cc(Nc2ccncn2)c1=O	enzyme activity	inhibitor		1 µM	inhibition	39%
Cc1nn(C)cc1-c1nc2c(N3CCN(Cc4ccc(Cl)cc4)CC3)c(Cl)cnc2[nH]1	binding		competition with immobilised ligand	1 µM	remaining binding	100%
c1ccc(C(NCCNC(c2ccccc2)c2ccccc2)c2ccccc2)cc1	enzyme activity	inhibitor		10 µM	inhibition	-24%
Cn1cncc1[C@](O)(COc1ccc(C#N)cc1-c1ccc(OC(F)(F)F)cc1)c1ccc(C#N)cc1	cell-free assay		competition with immobilised ligand	1 µM	remaining binding	81%
Nc1ncc(-c2nc(N3CCOCC3)nc(N3CCOCC3)n2)c(C(F)F)n1	binding		competition with immobilised ligand	10 µM	remaining binding	57%
COc1ncccc1-c1cnn2ccc(N3CCN(C(=O)OC(C)C)CC3)nc12	binding		competition with immobilised ligand	1 µM	remaining binding	100%
CC(C)(C)c1cc(C=C(C#N)C#N)cc(Br)c1O	enzyme activity	inhibitor		0.5 µM	remaining activity	87.4%
O=C1c2c(O)cc(O)cc2OC(c2ccc(O)c(O)c2)C1O (stereo not drawn)	enzyme activity	inhibitor		80 µM	inhibition	53%
Cn1cc(-c2cc(F)cc(N3CCn4c(cc5c4CCCC5)C3=O)c2CO)cc(Nc2ccc(N3CCN(C4COC4)CC3)cn2)c1=O	enzyme activity	inhibitor		0.1 µM	inhibition	13%
O=c1[nH]c2ccccc2n1C1CCN(Cc2ccc(-c3[nH]c4cc5ncnc5cc4nc3-c3ccccc3)cc2)CC1	cell-free assay			0.5 µM	remaining signal	103%
C[C@H](C(=O)N[C@H]1COc2ccccc2[C@@H]1S(C)(=O)=O)c1ccc(F)cc1	enzyme activity	inhibitor		10 µM	inhibition	-5%
C#Cc1n[nH]c2c(-c3cn(C(C)c4ccccn4)c(=O)[nH]c3=O)cc(F)cc12 (stereo not drawn)	enzyme activity	inhibitor		1 µM	inhibition	9.4%
